CHT allo act: allosterically activates the human high affinity choline transporter. CHT-expressing cells, membrane potential dye, choline EC20; stronger effect = higher value; LV-AA mutant CHT in HEK293 cells. B-score at 10 µM. hit rate 0.49% among 310,000. Q9GZV3;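 active means initial fluorescence not abnormally high and integrated response B-score, plate-corrected, over 3 SD above library mean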
Rad51 HR inh: Rad51 (human) homologous recombination inhibition; hRad51 DNA strand exchange, fluorescence dequenching; hit rate 0.085% among 200,000; inhibition, % at 10 µM; Q06609;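 active means inhibition above 40% at the single screening dose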;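 further: 0% = DMSO control wells and 100% = blanks with heterologous ssDNA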
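Material: Human Rad51 nucleoprotein filaments preassembled on unlabelled ssDNA | Also added: Labelled 47-mer dsDNA for strand exchange | Dosing: Single dose, 10 µM final compound | Schedule: 30-min compound preincubation and 15-min exchange, both room temperature | Technique: Fluorescence dequenching at 485/520 nm | Measure: Percent inhibition relative to plate controls and blanks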
KCC2 mod: modulators of human KCC2 chloride dependent transport; KCC2 cells, thallium flux FluoZin-2 fluorescence; hit rate 2.2% among 190,000; B-score of Tl+ flux slope (higher = more flux/activation; lower = inhibition) at 10 µM;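 active means thallium flux slope and its plate-corrected score both differing from the plate sample mean at a set confidence after two filtering rounds, in either direction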;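 further: slope of fluorescence scaled to starting intensity during 10 to 20 s after thallium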
Target sequence (Q9H2X9 whole entry, looked up): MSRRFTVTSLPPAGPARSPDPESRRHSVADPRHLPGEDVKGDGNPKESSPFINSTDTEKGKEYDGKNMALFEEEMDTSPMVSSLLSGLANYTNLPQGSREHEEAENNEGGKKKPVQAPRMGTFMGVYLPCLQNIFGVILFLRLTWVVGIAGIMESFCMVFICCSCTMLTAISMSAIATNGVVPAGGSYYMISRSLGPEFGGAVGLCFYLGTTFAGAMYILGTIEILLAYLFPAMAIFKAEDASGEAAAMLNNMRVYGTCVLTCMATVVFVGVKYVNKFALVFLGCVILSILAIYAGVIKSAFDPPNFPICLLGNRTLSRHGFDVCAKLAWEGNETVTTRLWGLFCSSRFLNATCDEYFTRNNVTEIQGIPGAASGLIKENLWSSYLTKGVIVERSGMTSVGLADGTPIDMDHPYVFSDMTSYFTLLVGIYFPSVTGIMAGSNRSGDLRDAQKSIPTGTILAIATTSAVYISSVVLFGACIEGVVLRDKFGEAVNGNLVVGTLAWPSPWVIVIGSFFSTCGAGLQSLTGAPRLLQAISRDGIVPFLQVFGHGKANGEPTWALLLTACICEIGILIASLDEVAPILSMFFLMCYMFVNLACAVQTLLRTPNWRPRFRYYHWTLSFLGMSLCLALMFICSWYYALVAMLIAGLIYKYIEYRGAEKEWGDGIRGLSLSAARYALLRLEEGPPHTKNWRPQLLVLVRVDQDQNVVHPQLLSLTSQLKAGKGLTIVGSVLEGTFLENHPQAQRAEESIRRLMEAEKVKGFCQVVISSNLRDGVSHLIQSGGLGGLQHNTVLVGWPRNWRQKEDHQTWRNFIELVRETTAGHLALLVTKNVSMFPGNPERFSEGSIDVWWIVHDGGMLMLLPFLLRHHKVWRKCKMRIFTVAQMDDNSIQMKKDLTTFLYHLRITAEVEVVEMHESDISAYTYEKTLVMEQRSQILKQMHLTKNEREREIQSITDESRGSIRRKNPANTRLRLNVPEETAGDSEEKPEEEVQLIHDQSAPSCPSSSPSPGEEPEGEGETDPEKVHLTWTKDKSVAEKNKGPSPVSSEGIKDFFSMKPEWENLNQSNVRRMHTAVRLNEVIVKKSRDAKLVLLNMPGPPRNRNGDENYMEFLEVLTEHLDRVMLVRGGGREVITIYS
CHT inh: inhibitors of human choline transporter CHT; CHT-expressing cells, membrane potential dye, choline response; stronger effect = lower value; Q9GZV3; hit rate 0.86% among 310,000; B-score at 10 µM;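 active means B-score over 3 SD under the library average, and starting fluorescence ratio not unusually high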;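 further: choline stimulus applied at its EC90 after an EC20 pre-addition; B-score computed on integrated fluorescence ratio after choline addition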
KCC2 secondary: confirmation of human KCC2 transport modulators | shares compounds with KCC2 mod | HEK293-KCC2, thallium flux, FluoZin2 fluorescence; stronger effect = higher value | normalised thallium flux (F/F0 slope) at 10 µM | hit rate 15% among 3,700 | AID 1713;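 active means thallium flux slope above the same plate's solvent-only control mean plus 3 SD; inconclusive means the two replicate wells disagree; inactive means no significant difference from solvent-only control wells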
KCC2 bumet counter: bumetanide-insensitive thallium flux in KCC2 cells with ouabain, counter-screen; shares compounds with KCC2 mod; normalized thallium flux at 10 µM; AID 1714; hit rate 49% among 3,700; HEK293-KCC2 + bumetanide/ouabain, thallium flux FluoZin2; stronger effect = higher value;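 active means thallium entry rate above the same plate's blocked-transporter control wells by more than 3 SD; inconclusive means the two repeat wells disagree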;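 further: raw slope of fluorescence over initial fluorescence between 10 and 20 s after thallium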
KCC2 sec2: KCC2 (human) modulation, second secondary assay; shares compounds with KCC2 mod; HEK293-KCC2, thallium flux FluoZin2 fluorescence; actives lie on both sides; F/F0 rise rate, 10–20 s post-thallium; normalized thallium flux at 10 µM; hit rate 23% among 3,700;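 active means thallium flux slope more than 3 SD above or below the plate's solvent-only control mean, mostly below; inconclusive means the two repeat wells disagreed; inactive means no significant shift from solvent-only controls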;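 further: raw slope with 0.1% DMSO as baseline and bumetanide as block control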
HEK counter1: counter-screen for KCC2 modulators: effect in parental HEK293 cells; shares compounds with KCC2 mod; thallium flux FluoZin2, ouabain; baseline-ratio fluorescence slope, 10–20 s after thallium; thallium flux rate (normalised fluorescence) at 10 µM; hit rate 46% among 3,700;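 active means thallium flux rate significantly above the same plate's solvent-only control wells, beyond their mean plus 3 SD; inconclusive means the two replicate wells gave conflicting results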
KCC2 ouabain: modulates human KCC2 on retest with ouabain | shares compounds with KCC2 mod | AID 1717 | raw Tl+ flux slope (below DMSO = inhibition, above = activation) at 10 µM | HEK293-KCC2, thallium flux FluoZin2 fluorescence; bidirectional: low = inhibitor, high = activator | hit rate 48% among 3,700;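 active means thallium flux slope beyond 3 SD from same-plate DMSO control mean in most replicates, usually higher, sometimes lower; inconclusive means repeat tests gave conflicting results; inactive means no significant difference from controls in most replicates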;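 further: slope of initial-normalized fluorescence between seconds 10 and 20 after thallium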
HEK counter2: parental HEK flux effect, counter-screen 2. thallium flux slope at 10 µM. hit rate 33% among 3,700. shares compounds with KCC2 mod. HEK293 parental, thallium flux FluoZin-2 fluorescence slope;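 active means thallium flux slope above the same plate's solvent-control mean plus 3 SD in both duplicate wells; inconclusive means duplicate wells that disagreed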;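 further: run without ouabain in cells lacking the KCC2 cotransporter; slope of fluorescence scaled to its starting value between 10 and 20 s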
The depositor's hits bear a star; i = inactive; ? = inconclusive; . = no result given. A selection: hits, their analogues and other compounds. The true share with any hit is near 2.6%.

SMILES	CHT allo act	Rad51 HR inh	KCC2 mod	CHT inh	KCC2 secondary	KCC2 bumet counter	KCC2 sec2	HEK counter1	KCC2 ouabain	HEK counter2
Cc1[nH]c2ccccc2c1C(=O)COC(=O)CCS(=O)(=O)c1ccccc1Cl	i	-11	-3.1*	i	0.01	?	0.034	0.004	0.017*	0.012
Cc1nc2[nH]c(=O)c3c(n2n1)NC1=C(C(=O)CC(C)(C)C1)C3c1ccc(F)cc1 (stereo not drawn)	i	4	.	i	0.006	0.0046	0.03	0.0068	0.018	0.01
CN(Cc1ccccc1)C(=O)COC(=O)c1ccc(Cl)c(N)c1	i	4	-3.9*	i	0.0073	0.0057	0.037	0.004	0.016*	0.01
CCOC(=O)c1cnc2c(CC)cccc2c1NCCCN1CCOCC1	i	.	.	i	.	.	.	.	.	.
CCCSc1nc2sc3c(c2c(=O)n1CC)CC(C)(C)OC3	i	-3	-0.017	i	.	.	.	.	.	.
Cc1ccc(C)c(S(=O)(=O)N2CCN(C(=O)CSc3ccccc3F)CC2)c1	i	.	.	i	.	.	.	.	.	.
CCOc1[nH]n(-c2ccccc2)c(=O)c1C=Nc1ccc(OC)cc1	i	-5	4.1*	i	0.0066	0.01*	0.032	0.0093*	0.021	?
O=C(NC(=S)Nc1ccc(CN2CCOCC2)cc1)c1ccc([N+](=O)[O-])cc1	i	-9	4.6*	i	0.0072	0.0097*	0.035	0.012*	0.022	0.013*
N#C/C(=C\c1cn(-c2ccccc2)nc1-c1cccnc1)c1nnc2n1CCCCC2	i	0	.	i	0.0057	0.0047	0.024*	0.0085	?	0.01
CC1CCN(CC(=O)Nc2nc(-c3ccccc3)cs2)CC1	i	.	.	i	.	.	.	.	.	.
c1ccc(-c2csc(Cc3nnc4n3CCCCC4)n2)cc1	i	-9	-1.8	i	0.0061	0.0056	0.027	0.0065	0.014*	0.0096
O=C(COc1ccc2ccccc2c1Br)Nn1cnnc1	i	-4	-4.7*	i	0.0066	?	0.025*	0.0079	?	0.011
O=S(=O)(c1ccccc1)N1CCn2c(nc3ccccc32)C1	i	3	.	i	0.0088	?	0.034	0.0074	0.018	0.011
CC(C)Cc1csc(NC(=O)c2ccc(Cl)cc2)c1C(=O)O	i	-1	5.2*	i	0.0091	0.032*	0.029	0.018*	?	?
C/C(=N/NC(=O)CNC(=O)COc1cccc(C)c1)c1ccc(Cl)cc1	i	.	.	i	.	.	.	.	.	.
CSC(=S)N/N=C/c1ccc(Br)cc1	i	4	68*	i	0.026*	0.088*	0.048*	0.037*	0.046*	0.038*
CC(C)Cc1cc(C(=O)Nc2sc3c(c2C#N)CCC3)no1	i	5	4.8*	i	0.0064	0.017*	0.033	0.017*	0.027*	0.014*

Screening results from PubChem.
